This is an account of results in ChEMBL document CHEMBL1131015, “Homonojirimycin isomers and N-alkylated homonojirimycins: structural and conformational basis of inhibition of glycosidases” (J Med Chem, 1998).

pIC50: −log10 of the molar value. Bounds are passed on as bounds.

Assay [1] addresses Alpha-galactosidase (Coffea arabica) (UniProt Q42656). The following applies: 1000 uM.
For a further assay, the species on record is Bos taurus. The following applies: 1000 uM.
The species entered for a further assay is Rattus norvegicus. The following applies: 1000 uM.
In assay [2] the target is T1, Tissue alpha-L-fucosidase (Rattus norvegicus) (UniProt P17164).
T1 sequence (whole entry): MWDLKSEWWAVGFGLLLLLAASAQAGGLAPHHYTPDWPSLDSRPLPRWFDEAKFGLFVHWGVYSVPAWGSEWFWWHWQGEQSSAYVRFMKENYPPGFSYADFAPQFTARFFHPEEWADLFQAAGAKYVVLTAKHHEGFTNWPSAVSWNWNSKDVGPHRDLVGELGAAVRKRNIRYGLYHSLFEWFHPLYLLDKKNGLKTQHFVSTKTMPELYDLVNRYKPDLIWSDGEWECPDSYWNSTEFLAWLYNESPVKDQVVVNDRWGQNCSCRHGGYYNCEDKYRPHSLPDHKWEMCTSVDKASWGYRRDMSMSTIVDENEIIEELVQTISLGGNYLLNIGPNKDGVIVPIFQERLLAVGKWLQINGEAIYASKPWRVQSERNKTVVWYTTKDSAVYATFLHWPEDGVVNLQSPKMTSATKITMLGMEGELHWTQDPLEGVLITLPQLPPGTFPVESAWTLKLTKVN
The following applies: 1000 uM.

Assay [3] in a line: Inhibitory activity measured against beta-galactosidase of rat intestinal lactase by colorimetric assay using the D-glucose oxidase-peroxidase method. The procedure, abridged: (§1)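 Enzyme source was brush border membranes from the intestine of male Wistar rats. Each activity was run with the appropriate disaccharide as substrate at that enzyme's optimum pH. Released D-glucose was quantified colorimetrically by the glucose oxidase–peroxidase method.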

The nature of assay [4]: Inhibitory activity measured against beta-galactosidase of bovine liver by colorimetric assay using the D-glucose oxidase-peroxidase method. Set-up: species or system Bos taurus. The following applies: in the assay text read “p-nitrophenyl glycoside method” for “D-glucose oxidase-peroxidase method”. The procedure, abridged:
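Activity was measured with the appropriate p-nitrophenyl glycoside as substrate at each enzyme's optimum pH. The reaction was stopped with 400 mM Na2CO3, and released p-nitrophenol was read spectrophotometrically at 400 nm.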

Assay [5] can be described thus: Inhibitory activity measured against beta-galactosidase of rat intestinal lactase by colorimetric assay using the D-glucose oxidase-peroxidase method. An outline of the steps:
as §1

Alpha-galactosidase (Coffea arabica), sequence (Q42656 whole entry, looked up): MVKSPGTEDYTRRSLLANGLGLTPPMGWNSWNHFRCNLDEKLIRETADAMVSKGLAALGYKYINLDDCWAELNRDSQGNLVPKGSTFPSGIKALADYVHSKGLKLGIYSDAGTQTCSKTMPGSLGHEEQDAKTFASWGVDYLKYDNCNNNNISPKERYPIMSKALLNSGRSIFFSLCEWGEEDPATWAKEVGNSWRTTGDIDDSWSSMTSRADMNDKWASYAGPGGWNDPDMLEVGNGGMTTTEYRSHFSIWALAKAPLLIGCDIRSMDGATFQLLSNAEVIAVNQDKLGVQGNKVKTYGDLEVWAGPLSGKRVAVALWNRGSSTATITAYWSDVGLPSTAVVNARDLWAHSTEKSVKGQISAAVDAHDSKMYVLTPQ

On to `OC[C@H]1N[C@H](CO)[C@@H](O)C(O)[C@@H]1O` (stereo partly drawn), for which the inhibition (in assay [1]; in the assay listed under Bos taurus; in the assay filed under Rattus norvegicus) was under 50% throughout.
As to `OC[C@H]1N[C@H](CO)[C@H](O)C(O)[C@H]1O` (stereo partly drawn), the inhibition (usually the share of the control response that was lost under treatment) in assay [2] is under 50%. The pIC50 (commonly the IC50 on a negative log10 scale, so that one unit is a factor of ten) in assay [3] was 3.54.
As for `OCC1NC(CO)[C@@H](O)C(O)C1O` (stereo partly drawn), the pIC50 was 4.07 in assay [4] and 3.89 in assay [5].
With `OC[C@@H]1N[C@H](CO)[C@@H](O)[C@H](O)[C@@H]1O`, the inhibition (in assay [1]; in the assay filed under Bos taurus; in the assay filed under Rattus norvegicus) was under 50% in each case.
Consider `OC[C@H]1N[C@H](CO)[C@@H](O)[C@H](O)[C@H]1O`, for which the inhibition (in assay [1]; in assay [2]; in the assay listed under Bos taurus; in the assay listed under Rattus norvegicus) was under 50% in each case.
As for `OC[C@@H]1N[C@H](CO)[C@@H](O)[C@H](O)[C@H]1O`, the inhibition (in assay [1]; in assay [2]; in the assay filed under Bos taurus; in the assay filed under Rattus norvegicus) was under 50% throughout.
